Assay outcomes deposited in PubChem by several laboratories.
This is a sample that favours compounds with a hit; in the whole collection about 2.4% have one here.
MIN6 prolif: inducers of MIN6 beta-cell proliferation, primary screen, ATP luminescence, uHTS. AID 2380, 2010. MIN6 cells proliferation, ATPlite luminescence, 48 h; cells starved in 0.2% serum; 100% = growth in 10% serum. proliferation, % at 10 µM. 330,000 tested, 0.29% active;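 active means compounds whose signal lies at least 3.5 SD above the mean of all wells on their plate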;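 further: 0% = DMSO-treated cells in low-serum medium and 100% = 10% serum control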
m5-HT2A agonist: mouse Htr2a agonists via beta-arrestin recruitment, primary screen, cell-based, luminescence; activation, % at 7.6 µM; 5-hydroxytryptamine receptor 2A (Mus musculus), P35363; AID 624169, 2012; 360,000 tested, 0.66% active; CHO-K1 mHTR2A beta-arrestin complementation; percent of 30 µM serotonin response;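 active means activation above a run cutoff, the mean activation of all tested compounds plus 3 SD, cut at about 14% in these data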;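 further: 0% = plate median of compound wells and 100% = 30 µM serotonin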
SR-BI HDL uptake: inhibitors of SR-BI mediated HDL lipid uptake, primary screen, ldlA[mSR-BI] cells, fluorescence, single point. Scavenger receptor class B member 1 (Mus musculus), Q61009. ldlA[mSR-BI] CHO cells, DiI-HDL uptake fluorescence, 3 h. inhibition, % at 12.5 µM. 320,000 tested, 0.96% active. AID 488896, 2010;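 active means mean replicate inhibition of at least 70% and a set share of replicates each scoring 70 or more; inconclusive means meets just one of the two criteria; inactive means fails both criteria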;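 further: 0% = median of neutral control wells and 100% = median of positive control wells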
Calb FLC: C. albicans growth inhibition with fluconazole, primary screen, CaCi-2 strain, Alamar Blue fluorescence; C. albicans CaCi-2 + fluconazole, 48 h; growth inhibition, % (test concentration not listed); 300,000 tested, 0.57% active; AID 1979, 2009;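 active means growth inhibition above about 58% in most replicates, limit read from the data, passing the limit was not always enough; inconclusive means exactly half the replicates above a set limit; inactive means most replicates below a set limit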;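 further: all wells also contain fluconazole at 8 µg/ml as a sub-toxic cotreatment; 0% = median of DMSO wells and 100% = median of geldanamycin control wells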
Insulin prom up: insulin promoter activators in MIN6 cells, imaging, high-content screening, mouse beta cells; MIN6 insulin promoter-GFP reporter; active compounds read high; AID 1625, 2009; z-score at 5 µM; 190,000 tested, 0.3% active;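 active means z-score above 3 at 5 µM with at least 500 cells counted in the well; inconclusive means wells under 500 cells, flagged as cytotoxic or low count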
SR-BI uptake up: activators of SR-BI mediated DiI-HDL uptake, primary screen, ldlA[mSR-BI] CHO cells, DiI fluorescence | 3 h; 100 = double the neutral-control signal | activation, % at 12.5 µM | 320,000 tested, 0.096% active | AID 504775, 2011;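 active means mean replicate activation of at least 60% and every replicate at or above 60%; inconclusive means mean or all-replicate condition met, but not both; inactive means mean below 60% and not all replicates reaching 60%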;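 further: 0% = median plate neutral-control signal and 100% = twice that signal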
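system = CHO ldlA[mSR-BI] cells, LDL receptor-null, SR-BI overexpressing | medium = Ham's F12 with 0.5% BSA, HEPES 25 mM, pH 7.4 | probe or stimulus = DiI-HDL 10 µg/mL | compound dosing = single-point compound dose | incubation = compound exposure 3 h, 37 °C | technique = DiI fluorescence, bottom read | read-out = cell-associated DiI fluorescence as measure of HDL uptake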
MOR ag counter: OPRM1 agonists via beta-arrestin recruitment, confirmation, counter-screen for mouse HTR2A agonist project, cell-based, luminescence, single concentration; activation, % at 9.3 µM; U2OS OPRM1 beta-arrestin PathHunter; DMSO 0%, DAMGO 9.3 µM 100%; AID 624380, 2012; shares compounds with m5-HT2A agonist; 2,300 tested, 5.3% active;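 active means mean activation above the mean of DMSO-only wells plus 3 SD, cut at about 0.5% in these data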
Target sequence (P35372 whole entry, looked up): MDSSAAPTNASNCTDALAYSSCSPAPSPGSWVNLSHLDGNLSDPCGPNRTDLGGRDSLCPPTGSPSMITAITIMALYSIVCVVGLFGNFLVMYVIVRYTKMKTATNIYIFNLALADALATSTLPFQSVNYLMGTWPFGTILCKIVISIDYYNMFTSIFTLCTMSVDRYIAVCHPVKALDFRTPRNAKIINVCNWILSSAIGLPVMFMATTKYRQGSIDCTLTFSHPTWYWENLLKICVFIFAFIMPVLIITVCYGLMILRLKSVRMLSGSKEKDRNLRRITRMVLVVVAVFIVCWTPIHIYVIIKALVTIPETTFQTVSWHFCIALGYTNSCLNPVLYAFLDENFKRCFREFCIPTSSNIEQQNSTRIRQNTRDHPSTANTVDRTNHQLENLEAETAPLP
m5-HT2A ag conf: mouse HTR2A agonists, beta-arrestin recruitment, confirmation, cell-based, luminescence, CHO-K1 PathHunter, triplicate | shares compounds with m5-HT2A agonist | DMSO 0%, 30 µM serotonin 100% | activation, % at 7.6 µM | 2,300 tested, 19% active;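 active means mean activation across triplicates above the hit threshold derived in the original primary screen, cut at about 15% in these data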
* marks the source's active call; other numbers are inactive results; ? = inconclusive; / = no result shown.

SMILES	MIN6 prolif	m5-HT2A agonist	SR-BI HDL uptake	Calb FLC	Insulin prom up	SR-BI uptake up	MOR ag counter	m5-HT2A ag conf
O=C(c1ccc(NS(=O)(=O)c2ccccc2)cc1)N1CCCCCC1	2	17*	19	-29	/	-19	0	-2
CCCCn1c(N)c(N(CCOC)C(=O)c2ccc(-c3ccc(C(C)=O)cc3)o2)c(=O)[nH]c1=O	-2	15*	17	0	/	-17	-1	0
CC(C(=O)NCc1ccc(F)cc1)n1ccc2cc(S(=O)(=O)N3CCCC3)ccc21 (stereo not given)	-1	15*	11	-4	/	-11	0	0
CS(=O)(=O)c1ccc(NS(=O)(=O)c2ccc(Cl)c(C(=O)NCc3ccco3)c2)cc1	-2	19*	-24	/	/	24	0	-1
CC(C)(C)c1ccc(S(=O)(=O)NC(=O)C2(C)CCN2C(=O)C2CC2)cc1 (stereo not given)	/	-1	/	/	/	/	/	/
CNc1nc(Oc2ccc3sc(C)nc3c2)c2sccc2n1	/	1	/	/	/	/	/	/
O=C(c1ccc(-c2ccc([N+](=O)[O-])cc2)o1)N1CCCCCCC1	-8	15*	19	/	/	-19	-1	-6
CC1=N/C(=C\c2ccc([N+](=O)[O-])cc2)C(=O)N1c1ccc(F)cc1F	-3	0	-10	-5	/	10	/	/
CC(=O)N1CCN(C(=O)c2ccc(S(=O)(=O)Nc3ccccc3C)cc2)CC1	0	-6	-23	-1	/	23	/	/
COc1cc(CNc2nnnn2C)cc(OC)c1OC	0	8	2	-5	/	-2	/	/
CC1=C(C(=O)N2CCCCCC2)CC(CC(=O)NC2CCCC2)C(=O)N1Cc1ccc(C(C)(C)C)cc1 (stereo not given)	/	15*	/	/	/	/	-1	-2
OCC[C@@H]1C[C@@H](O)[C@H](O)[C@@]2(Cc3ccccc3CO2)O1	2	5	-17	-2	/	17	/	/
C/C(=N\NC(=O)C1CC1)c1ccccc1Br	0	0	-27	32	/	27	/	/
CC(C)c1cc(NCC2CCCO2)n2c(nc3ccccc32)c1C#N (stereo not given)	1	17*	-11	18	0.46	11	0.8*	25*
COCOCCn1cc(CN2CCS(=O)(=O)N(Cc3ccc(-c4ccc(Cl)c(Cl)c4)cc3)C(C)C2=O)nn1 (stereo not given)	/	-5	/	/	/	/	/	/
CCc1cc2c(=O)c(-c3cscn3)coc2c(CN(C)C)c1O	0	0	7	25	-0.46	-7	/	/
CC(C)Cc1ccc(-c2cc3nc(NCCOc4ccccc4)ccn3n2)cc1	/	-1	/	/	/	/	/	/
C=CCOC(=O)COc1ccc2c3c(c(=O)oc2c1)CCCC3	/	16*	/	/	/	/	-1	-3
COc1ccc(C(C(=O)NC2CCCC2)N(Cc2ccccc2)C(=O)c2snc(C(N)=O)c2N)cc1OC (stereo not given)	-2	16*	-11	0	/	11	-1	-1
Cn1c(CNC2CCCCC2)c(C#N)c2ccccc21	3	-2	11	-9	-0.38	-11	/	/
COC(=O)CN1C(c2ccc(Cl)cc2)=Nc2ccc(Cl)cc2C1c1ccccc1 (stereo not given)	-6	15*	10	-6	0.03	-10	0	-1
Cc1ccc(-c2csc(NC(=O)c3cccc(N4C(=O)CCC4=O)c3)n2)o1	-4	2	64	-5	-0.06	-62	/	/
